Activity calls are given as the source filed them. The rule behind the calls is not given here.
Legend:
[1] = system: Mus musculus; assay: Analgesic activity in sc dosed mouse by Eddy hot-plate assay; assay type: functional
[2] = system: Mus musculus; assay: Analgesic activity in sc dosed mouse by Nilsen assay; assay type: functional
[3] = system: Mus musculus; assay: Toxicity in mouse at 16 mg/kg, sc; assay type: organism-based; parameters: dose 16 mg/kg, route subcutaneous; details: in vivo
[4] = system: Rhesus monkey; assay: Toxicity in monkey at 16 mg/kg; assay type: organism-based, Macaca mulatta; parameters: dose 16 mg/kg; details: in vivo
[5] = system: Rhesus monkey; assay: Physical dependence capacity in monkey assessed as precipitation of morphine withdrawal syndrome at 0.5 to 16 mg/kg; assay type: ADME, organism-based, Macaca mulatta; parameters: dose 0.5-16 mg/kg; details: in vivo
[6] = system: Mus musculus; assay: Analgesic activity in po dosed mouse by Nilsen assay; assay type: functional
Summary of the method: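 Mouse analgesia by the Nilsen test with oral dosing. The ED50 is reported in mg/kg with confidence limits in parentheses.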

[7] = system: Rhesus monkey; assay: Toxicity in monkey assessed as myoclonic jerks at 6 mg/kg, sc; assay type: organism-based, Macaca mulatta; parameters: dose 6 mg/kg, route subcutaneous; details: in vivo
[8] = system: Rhesus monkey; assay: Toxicity in monkey assessed as gazing behavior at 10 mg/kg; assay type: organism-based, Macaca mulatta; parameters: dose 10 mg/kg; details: in vivo
[9] = system: Mus musculus; assay: Toxicity in mouse at 50 mg/kg, sc; assay type: organism-based; parameters: dose 50 mg/kg, route subcutaneous; details: in vivo
[10] = system: Rhesus monkey; assay: Toxicity in monkey assessed as vomiting at 1 to 4 mg/kg for 24 hrs; assay type: organism-based, Macaca mulatta; parameters: dose 1-4 mg/kg; details: in vivo
[11] = system: Rhesus monkey; assay: Physical dependence capacity in monkey assessed as single dose suppression of morphine withdrawal syndrome at 1 to 16 mg/kg; assay type: ADME, organism-based, Macaca mulatta; parameters: dose 1-16 mg/kg; details: in vivo
[12] = system: Rhesus monkey; assay: Toxicity in monkey assessed as depression at 1 to 16 mg/kg for 24 hrs; assay type: organism-based, Macaca mulatta; parameters: dose 1-16 mg/kg; details: in vivo
[13] = system: Rhesus monkey; assay: Physical dependence capacity in monkey assessed as single dose suppression of morphine withdrawal syndrome at 2.5 to 10 mg/kg; assay type: ADME, organism-based, Macaca mulatta; parameters: dose 2.5-10 mg/kg; details: in vivo
[14] = system: Rhesus monkey; assay: Toxicity in monkey assessed as head tremor at 10 mg/kg; assay type: organism-based, Macaca mulatta; parameters: dose 10 mg/kg; details: in vivo
[15] = system: Rhesus monkey; assay: Toxicity in monkey assessed as severe retching at 1 to 4 mg/kg for 24 hrs; assay type: organism-based, Macaca mulatta; parameters: dose 1-4 mg/kg; details: in vivo
[16] = system: Rhesus monkey; assay: Toxicity in monkey at 0.5 to 16 mg/kg; assay type: organism-based, Macaca mulatta; parameters: dose 0.5-16 mg/kg; details: in vivo
[17] = system: Rhesus monkey; assay: Physical dependence capacity in monkey assessed as single dose suppression of morphine withdrawal syndrome at 5 to 10 mg/kg; assay type: ADME, organism-based, Macaca mulatta; parameters: dose 5-10 mg/kg; details: in vivo
[18] = system: Rhesus monkey; assay: Toxicity in monkey assessed as tremors at 10 mg/kg for 1 to 2 hrs; assay type: organism-based, Macaca mulatta; parameters: dose 10 mg/kg; details: in vivo
[19] = system: Rhesus monkey; assay: Toxicity in monkey assessed as increase spontaneous movement at 10 mg/kg for 1 to 2 hrs; assay type: organism-based, Macaca mulatta; parameters: dose 10 mg/kg; details: in vivo
[20] = system: Rhesus monkey; assay: Toxicity in monkey assessed as restlessness at 10 mg/kg for 1 to 2 hrs; assay type: organism-based, Macaca mulatta; parameters: dose 10 mg/kg; details: in vivo
[21] = system: Rhesus monkey; assay: Physical dependence capacity in monkey assessed as precipitation of morphine-induced abstinence at 10 mg/kg; assay type: ADME, organism-based, Macaca mulatta; parameters: dose 10 mg/kg; details: in vivo
[22] = system: Rhesus monkey; assay: Toxicity in monkey assessed as apprehensive behavior at 10 mg/kg for 1 to 2 hrs; assay type: organism-based, Macaca mulatta; parameters: dose 10 mg/kg; details: in vivo
[23] = system: Rhesus monkey; assay: Physical dependence capacity in monkey assessed as precipitation of morphine withdrawal syndrome at 5 to 10 mg/kg; assay type: ADME, organism-based, Macaca mulatta; parameters: dose 5-10 mg/kg; details: in vivo
[24] = system: Mus musculus; assay: Toxicity in mouse at 20 to 40 mg/kg, sc; assay type: organism-based; parameters: dose 20-40 mg/kg, route subcutaneous; details: in vivo
[25] = system: Rhesus monkey; assay: Physical dependence capacity in monkey assessed as precipitation of morphine-induced abstinence at 0.5 to 16 mg/kg; assay type: ADME, organism-based, Macaca mulatta; parameters: dose 0.5-16 mg/kg; details: in vivo
[26] = system: Rhesus monkey; assay: Toxicity in monkey assessed as irritable behavior at 10 mg/kg for 1 to 2 hrs; assay type: organism-based, Macaca mulatta; parameters: dose 10 mg/kg; details: in vivo
[27] = system: Rhesus monkey; assay: Toxicity in monkey assessed as muscle rigidity at 10 mg/kg for 1 to 2 hrs; assay type: organism-based, Macaca mulatta, Muscle tissue; parameters: dose 10 mg/kg; details: in vivo
[28] = system: Rhesus monkey; assay: Physical dependence capacity in monkey assessed as single dose suppression of morphine withdrawal syndrome at 0.5 to 16 mg/kg; assay type: ADME, organism-based, Macaca mulatta; parameters: dose 0.5-16 mg/kg; details: in vivo
[29] = system: Rhesus monkey; assay: Toxicity in monkey assessed as pupil dilation at 10 mg/kg for 1 to 2 hrs; assay type: organism-based, Macaca mulatta; parameters: dose 10 mg/kg; details: in vivo
[30] = system: Rhesus monkey; assay: Toxicity in monkey assessed as piloerection at 10 mg/kg for 1 to 2 hrs; assay type: organism-based, Macaca mulatta; parameters: dose 10 mg/kg; details: in vivo
[31] = system: Mus musculus; assay: Analgesic activity mouse at 20 to 40 mg/kg, sc by Eddy hot-plate assay; assay type: functional, organism-based
Summary of the method: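 Mouse analgesia by the Eddy hot-plate assay with subcutaneous injection. The ED50 is expressed with 95% SE limits.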

[32] = Mus musculus, sc, read-out: ED50

C=CCN1CC[C@]23c4c5ccc(O)c4O[C@H]2[C@@H](O)C=C[C@H]3[C@H]1C5.Cl [NALORPHINE HYDROCHLORIDE]
ED50 [1, 32]: 36.4 mg/kg | ED50 [2, 32]: 4.8 mg/kg

CCC[C@@H]1[C@H]2Cc3ccc(O)cc3[C@]1(C)CCN2C.Cl (racemic)
Activity [3]: Non-toxic | ED50 [1]: 0.64 mg/kg | Activity [4]: Non-toxic | Activity [5]: Non-toxic | ED50 [2, 32]: 0.35 mg/kg

COc1ccc2c3c1O[C@H]1[C@@H](O)C=C[C@H]4[C@@H](C2)N(C)CC[C@@]341 [CODEINE]
ED50 [6]: 21.4 mg/kg

CCC[C@H]1[C@H]2Cc3ccc(O)cc3[C@]1(C)CCN2C [listing 1 of 2 here]
Activity [7]: Toxic | ED50 [1, 32]: 1.61 mg/kg | ED50 [2, 32]: 1.8 mg/kg

CCC[C@@H]1[C@H]2Cc3ccc(O)cc3[C@]1(C)CCN2C.Cl
Activity [8]: Toxic | Activity [9]: Toxic | ED50 [6]: 7.26 mg/kg | Activity [10]: Toxic | Activity [11]: Toxic | ED50 [1]: 0.3 mg/kg | Activity [12]: Toxic | Activity [13]: Non-toxic | Activity [14]: Toxic | Activity [15]: Toxic | ED50 [2]: 0.35 mg/kg

CN1CC[C@]23c4c5ccc(O)c4O[C@H]2[C@@H](O)C=C[C@H]3[C@H]1C5.Cl [MORPHINE HYDROCHLORIDE]
ED50 [1, 32]: 1.2 mg/kg | ED50 [2, 32]: 0.8 mg/kg

CCC[C@H]1[C@H]2Cc3ccc(O)cc3[C@]1(C)CCN2C.O=C(O)C(O)c1ccccc1
Activity [16]: Non-toxic | Activity [17]: Non-toxic | Activity [18]: Toxic | Activity [19]: Toxic | Activity [20]: Toxic | Activity [21]: Non-toxic | Activity [22]: Toxic | ED50 [1, 32]: 1.1 mg/kg | Activity [23]: Non-toxic | Activity [24]: Toxic | Activity [25]: Non-toxic | Activity [26]: Toxic | Activity [27]: Toxic | Activity [28]: Non-toxic | Activity [29]: Toxic | Activity [30]: Toxic | ED50 [2, 32]: 1.2 mg/kg

COc1ccc2c3c1O[C@H]1C(=O)CC[C@@]4(O)[C@@H](C2)N(C)CC[C@]314 [OXYCODONE]
ED50 [6]: 1.3 mg/kg

CCC[C@H]1[C@H]2Cc3ccc(O)cc3[C@]1(C)CCN2C [listing 2 of 2 here]
Activity [31]: inactive

Reference: ChEMBL document CHEMBL3272274, “Optical resolution of (+/-)-2,5-dimethyl-2'-hydroxy-9alpha- and -9beta-propyl-6,7-benzomorphans and their pharmacological properties” (J Med Chem, 1976)
